Experimental data reported in ChEMBL document CHEMBL1135445, “4'-Arylpyrrolomorphinans: effect of a pyrrolo-N-benzyl substituent in enhancing delta-opioid antagonist activity” (J Med Chem, 2002).
Where “and” joins values, the source holds several entries; their conditions need not be identical. Equal entries are not always repeated.

How the values were obtained:
[1] = target: T1, Kappa-type opioid receptor (Homo sapiens, UniProt P41145); experiment: The antagonistic activity of compound was tested in [35S]GTP-gamma-S, Recombinant Human Opioid receptor kappa 1 transfected in to CHO cells for the displacement of [3H]U-69593; assay type: functional, cell-based
T1 sequence (P41145 whole entry): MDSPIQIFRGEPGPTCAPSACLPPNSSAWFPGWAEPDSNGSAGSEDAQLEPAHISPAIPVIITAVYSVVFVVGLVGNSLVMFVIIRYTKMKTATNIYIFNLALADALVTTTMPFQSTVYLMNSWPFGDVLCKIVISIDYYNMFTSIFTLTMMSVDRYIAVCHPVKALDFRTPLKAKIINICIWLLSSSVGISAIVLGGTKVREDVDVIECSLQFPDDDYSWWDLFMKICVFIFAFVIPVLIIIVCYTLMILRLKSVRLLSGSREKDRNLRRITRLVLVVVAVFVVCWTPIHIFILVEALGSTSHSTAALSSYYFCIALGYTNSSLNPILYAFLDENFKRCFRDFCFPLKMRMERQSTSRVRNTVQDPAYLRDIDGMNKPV
Procedure, shortened: (§1)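 [35S]GTPγS binding in CHO cells expressing cloned human opioid receptors. Antagonist affinity (Ke) was derived from the compound's blockade of a standard agonist: DAMGO at mu, Cl-DPDPE at delta, U69593 at kappa.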

[2] = target: T2, Delta-type opioid receptor (Homo sapiens, UniProt P41143); experiment: The antagonistic activity tested in [35S]GTP-gamma-S, Recombinant Human Opioid receptor delta 1 transfected in to CHO cells for the displacement of [3H]Cl-DPDPE (delta); assay type: functional, cell-based; procedure, shortened: as §1
T2 sequence (P41143 whole entry): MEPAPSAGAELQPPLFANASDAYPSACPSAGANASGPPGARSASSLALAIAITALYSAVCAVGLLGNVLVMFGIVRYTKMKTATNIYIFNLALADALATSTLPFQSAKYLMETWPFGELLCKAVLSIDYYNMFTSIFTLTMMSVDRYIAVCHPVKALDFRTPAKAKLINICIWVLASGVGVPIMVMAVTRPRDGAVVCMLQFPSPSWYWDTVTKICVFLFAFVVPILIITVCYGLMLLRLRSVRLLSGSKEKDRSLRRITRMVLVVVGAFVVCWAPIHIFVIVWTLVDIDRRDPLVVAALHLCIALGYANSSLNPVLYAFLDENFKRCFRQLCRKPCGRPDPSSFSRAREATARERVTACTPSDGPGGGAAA

Mu-type opioid receptor [3] = target: T3, Mu-type opioid receptor (Homo sapiens, UniProt P35372); experiment: The antagonistic activity tested in [35S]-GTP-gamma S Recombinant Human Opioid receptor mu 1 transfected in to CHO cells for the displacement of [3H]DAMGO (mu); assay type: functional, cell-based; procedure, shortened: as §1
T3 sequence (P35372 whole entry): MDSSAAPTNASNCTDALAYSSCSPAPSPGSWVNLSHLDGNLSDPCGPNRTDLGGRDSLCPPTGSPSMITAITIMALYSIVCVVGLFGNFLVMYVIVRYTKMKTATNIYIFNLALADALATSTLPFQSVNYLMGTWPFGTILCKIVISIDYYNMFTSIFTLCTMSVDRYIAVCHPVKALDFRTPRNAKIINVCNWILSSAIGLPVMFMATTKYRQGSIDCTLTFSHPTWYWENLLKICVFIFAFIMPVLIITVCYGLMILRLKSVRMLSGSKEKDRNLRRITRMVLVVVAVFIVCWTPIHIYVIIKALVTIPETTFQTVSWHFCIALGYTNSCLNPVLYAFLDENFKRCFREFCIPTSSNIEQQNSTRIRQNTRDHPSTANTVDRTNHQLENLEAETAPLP

[4] = target: T2, Delta-type opioid receptor; experiment: Binding affinity towards recombinant human Opioid receptor delta 1 transfected in to CHO cells for the displacement of [3H]Cl-DPDPE (delta); assay type: cell-based
Procedure, shortened: (§2)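 Radioligand displacement (Ki) at cloned human opioid receptors expressed in CHO cells. Radioligands: [3H]DAMGO for mu, [3H]Cl-DPDPE for delta, [3H]U69593 for kappa.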

Mu-type opioid receptor [5] = target: T3, Mu-type opioid receptor; experiment: Binding affinity towards recombinant human Opioid receptor mu 1 transfected in to CHO cells for the displacement of [3H]DAMGO (mu); assay type: cell-based; procedure, shortened: as §2
[6] = target: T1, Kappa-type opioid receptor; experiment: Binding affinity towards recombinant human Opioid receptor kappa 1 transfected in to CHO cells for the displacement of […]; assay type: cell-based; procedure, shortened: as §2
[7] = target: T2, Delta-type opioid receptor; experiment: Partial agonist activity tested in [35S]GTP-gamma-S, Recombinant Human Opioid receptor delta 1 transfected in to CHO cells for the displacement of [3H]Cl-DPDPE (delta); assay type: functional, cell-based
[8] = target: Opioid receptors; mu & delta (Homo sapiens) (UniProt P41143+P35372); experiment: Selectivity ratio of Opioid receptor mu 1 to Opioid receptor delta 1; assay type: protein assay
Chain of Opioid receptors; mu & delta (Homo sapiens) (P35372 whole entry, looked up): as the sequence (P35372 whole entry) above
Chain of Opioid receptors; mu & delta (Homo sapiens) (P41143 whole entry, looked up): as the sequence (P41143 whole entry) above

[9] = target: T1, Kappa-type opioid receptor; experiment: Binding affinity towards recombinant human Opioid receptor kappa 1 transfected in to CHO cells for the displacement of [3H]U-69593; assay type: cell-based; procedure, shortened: as §2
[10] = Selectivity ratio towards Opioid receptor kappa 1 to Opioid receptor delta 1
[11] = target: T2, Delta-type opioid receptor; experiment: The antagonistic activity tested in [35S]GTP-gamma-S, Recombinant Human Opioid receptor delta 1 in to CHO cells for the displacement of [3H]Cl-DPDPE (delta); assay type: functional, cell-based; procedure, shortened: as §1
Mu-type opioid receptor [12] = target: T3, Mu-type opioid receptor; experiment: The partial agonist activity tested in [35S]-GTP-gamma S Recombinant Human Opioid receptor mu 1 transfected in to CHO cells for the displacement of [3H]-DAMGO (mu); assay type: functional, cell-based
Mu-type opioid receptor [13] = target: T3, Mu-type opioid receptor; experiment: Selectivity ratio Opioid receptor mu 1 to Opioid receptor delta 1
[14] = target: T2, Delta-type opioid receptor; experiment: Binding affinity towards recombinant humanOpioid receptor delta 1 transfected in to CHO cells for the displacement of [3H]Cl-DPDPE (delta); assay type: cell-based; procedure, shortened: as §2

SMILES | Ke [1] [nM] | Ke [2] [nM] | Ke (Mu-type opioid receptor [3]) [nM] | Ki [4] [nM] | Ki (Mu-type opioid receptor [5]) [nM] | Ki [6] [nM] | EC50 [7] [nM] | Ratio [8] | Ki [9] [nM] | Ratio [10] | Ke [11] [nM] | EC50 (Mu-type opioid receptor [12]) [nM] | Ratio (Mu-type opioid receptor [13]) | Ki [14] [nM]
Oc1ccc2c3c1O[C@H]1c4[nH]c5ccccc5c4C[C@@]4(O)[C@@H](C2)N(CC2CC2)CC[C@]314 | 4.95 | 0.11 | 4.26 |  |  |  |  |  |  |  |  |  |  | 
CCCN1CC[C@]23c4c5ccc(O)c4O[C@H]2c2c(c(-c4ccccc4)cn2Cc2ccccc2)C[C@@]3(O)C1C5 | 210 | 6.4 | 45.3 | 21.2 | 40.1 | 191 |  |  |  |  |  |  |  | 
CN1CC[C@]23c4c5ccc(O)c4O[C@H]2c2c(c(-c4ccccc4)cn2Cc2ccccc2)C[C@@]3(O)C1C5 | 1160 |  | 14.1 | 116 | 49.5 |  | 55.2 | 0.43 | 187 | 1.6 |  |  |  | 
Cc1ccc(-c2cn(Cc3ccccc3)c3c2C[C@@]2(O)C4Cc5ccc(O)c6c5[C@@]2(CCN4CC2CC2)[C@H]3O6)cc1 | 61.1 |  |  | 23.5 | 77.9 | 108 |  |  |  |  | 2.37 | 1360 | 3.3 | 
COc1ccc2c3c1O[C@H]1c4c(c(-c5ccccc5)cn4Cc4ccccc4)C[C@@]4(O)C(C2)N(C)CC[C@]314 |  |  |  | 322 | > 10000 |  |  | > 31 | > 10000 | > 31 |  |  |  | 
Oc1ccc2c3c1O[C@H]1c4c(c(-c5ccccc5)cn4Cc4ccccc4)C[C@@]4(O)C(C2)N(CC2CC2)CC[C@]314 |  |  |  |  | 16.8 | 120 |  |  |  |  |  |  |  | 13.7
Cc1c(-c2ccccc2)c2c(n1Cc1ccccc1)[C@@H]1Oc3c(O)ccc4c3[C@@]13CCN(CC1CC1)C(C4)[C@]3(O)C2 | 306 | 3.68 | 17.7 | 17.3 | 52.7 | 183 |  | 3 and 5 |  |  |  |  |  | 
